The text below walks through data of ChEMBL document CHEMBL1141869.

Assay [1] deals with NAD-dependent histone deacetylase SIR2 (Saccharomyces cerevisiae S288c) (UniProt P06700). Nature of the assay: Inhibitory activity against recombinant yeast Sir2 at 100 uM. The procedure, abridged:
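Purified His-tagged recombinant yeast Sir2p (3 μg) was incubated 60 min at 30 °C with 250 μM acetylated histone substrate, 1 mM DTT, 200 μM NAD⁺ and inhibitor at 0, 20, 75, 100, 150 or 300 μM. Deacetylation was detected fluorometrically after developer treatment (ex 360/em 450 nm). Values are means of at least three separate experiments.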

Assay [2] has as its target T1, NAD-dependent protein deacetylase sirtuin-1 (Homo sapiens) (UniProt Q96EB6).
T1 sequence (whole entry): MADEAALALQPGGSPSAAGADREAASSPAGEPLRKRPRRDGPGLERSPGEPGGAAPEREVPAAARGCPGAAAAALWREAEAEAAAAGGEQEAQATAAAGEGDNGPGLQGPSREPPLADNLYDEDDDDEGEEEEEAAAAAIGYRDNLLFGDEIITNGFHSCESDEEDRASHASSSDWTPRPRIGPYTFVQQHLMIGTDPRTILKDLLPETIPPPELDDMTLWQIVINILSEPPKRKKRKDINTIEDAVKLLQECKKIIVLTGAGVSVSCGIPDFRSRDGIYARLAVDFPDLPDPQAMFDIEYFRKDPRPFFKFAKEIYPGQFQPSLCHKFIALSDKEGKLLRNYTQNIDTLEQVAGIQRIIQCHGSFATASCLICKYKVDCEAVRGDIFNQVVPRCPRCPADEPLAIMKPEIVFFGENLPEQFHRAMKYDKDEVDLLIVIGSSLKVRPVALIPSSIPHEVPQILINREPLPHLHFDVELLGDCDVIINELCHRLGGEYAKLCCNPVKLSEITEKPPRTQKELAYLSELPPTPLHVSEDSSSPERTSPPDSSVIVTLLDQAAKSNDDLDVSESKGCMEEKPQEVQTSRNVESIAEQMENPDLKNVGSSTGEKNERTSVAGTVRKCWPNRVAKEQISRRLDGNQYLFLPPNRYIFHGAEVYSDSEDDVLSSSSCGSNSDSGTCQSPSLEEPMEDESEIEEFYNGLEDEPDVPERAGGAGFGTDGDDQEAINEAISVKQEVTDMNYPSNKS
Nature of the assay: Inhibitory activity against human SIRT1 at 100 uM. The procedure, abridged: (§1)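 His-tagged recombinant human SIRT1 or SIRT2 (1 μg), purified, run in a fluorogenic deacetylase assay with 250 μM acetylated histone substrate, 1 mM DTT and 200 μM NAD⁺ for 60 min at 37 °C. Inhibitor was tested at 0, 20, 75, 100, 150 or 300 μM. Developer was added and fluorescence read at ex 360/em 450 nm. Values are the mean of at least three separate experiments.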

The target in assay [3] is T2, NAD-dependent protein deacetylase sirtuin-2 (Homo sapiens) (UniProt Q8IXJ6).
T2 sequence (whole entry): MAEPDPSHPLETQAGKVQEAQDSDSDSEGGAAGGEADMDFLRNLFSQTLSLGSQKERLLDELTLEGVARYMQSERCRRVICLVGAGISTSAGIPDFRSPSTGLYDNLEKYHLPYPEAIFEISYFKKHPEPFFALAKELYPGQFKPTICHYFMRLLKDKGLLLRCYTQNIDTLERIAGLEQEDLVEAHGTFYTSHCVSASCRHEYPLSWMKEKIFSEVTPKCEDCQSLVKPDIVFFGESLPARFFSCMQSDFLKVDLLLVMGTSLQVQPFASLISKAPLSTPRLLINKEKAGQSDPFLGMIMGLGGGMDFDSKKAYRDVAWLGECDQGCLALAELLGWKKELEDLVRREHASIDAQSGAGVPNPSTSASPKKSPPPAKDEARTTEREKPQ
Nature of the assay: Inhibitory activity against human SIRT2 at 100 uM. A digest of the protocol:
as §1

Calls of active or inactive are those of the source. The calls are words filed in the database; no cut-off is given here.

Chain of NAD-dependent histone deacetylase SIR2 (Saccharomyces cerevisiae S288c) (P06700 whole entry): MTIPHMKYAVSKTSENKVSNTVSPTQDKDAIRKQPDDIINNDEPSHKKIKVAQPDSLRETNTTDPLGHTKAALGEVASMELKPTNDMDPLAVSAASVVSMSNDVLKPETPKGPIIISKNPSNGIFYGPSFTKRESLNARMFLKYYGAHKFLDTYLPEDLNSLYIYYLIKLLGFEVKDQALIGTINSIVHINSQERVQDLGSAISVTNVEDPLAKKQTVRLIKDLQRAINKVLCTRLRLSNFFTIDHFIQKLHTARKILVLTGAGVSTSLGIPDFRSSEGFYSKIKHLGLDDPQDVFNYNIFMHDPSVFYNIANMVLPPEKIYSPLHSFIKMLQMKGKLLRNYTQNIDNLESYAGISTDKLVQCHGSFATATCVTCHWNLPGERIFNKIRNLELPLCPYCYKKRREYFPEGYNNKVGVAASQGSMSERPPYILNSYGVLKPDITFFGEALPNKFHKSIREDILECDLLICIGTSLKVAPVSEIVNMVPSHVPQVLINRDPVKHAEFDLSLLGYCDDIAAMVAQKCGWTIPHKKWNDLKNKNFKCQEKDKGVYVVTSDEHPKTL

As for `C[C@@H](NC(=O)c1ccccc1/N=C/c1c(O)ccc2ccccc12)c1ccccc1`, the inhibition (as a rule, how much of the control response was suppressed) in assay [1] worked out at 55.5%; in assay [2], 61.8%; in assay [3], 72.2%.
For `CC(NC(=O)c1cccc(/N=C/c2c(O)ccc3ccccc23)c1)c1ccccc1` (stereo not given), the inhibition in assay [1] was determined as 53.9%; in assay [2], 63%; in assay [3] it was 79.2%.
With `CCOC(=O)c1ccccc1/N=C/c1c(O)ccc2ccccc12`, the inhibition is 20% in assay [1] and 9% in assay [2].
In the case of `N#Cc1ccccc1/N=C/c1c(O)ccc2ccccc12`, the inhibition came to 15% in assay [1] and 20% in assay [2].
`CC(NC(=O)c1ccccc1/N=C/c1cccc2ccccc12)c1ccccc1` (stereo not given): the inhibition stood at 10% in assay [1] and 33% in assay [2].
The corresponding values for `O=C(O)c1ccccc1/N=C/c1c(O)ccc2ccccc12` are 5% and 26%.
On the same counts, the results for `NC(=O)c1ccccc1/N=C/c1c(O)ccc2ccccc12` are “inactive” and “inactive”.
For `C[C@H](NC(=O)c1ccccc1/N=C/c1c(O)ccc2ccccc12)c1ccccc1`, the inhibition in assay [1] came out at 57%; in assay [2] it was 60.2%; in assay [3] it was 73.5%.
On the same counts, the results for `CC(NC(=O)c1ccc(/N=C/c2c(O)ccc3ccccc23)cc1)c1ccccc1` (stereo not given) are 59.8%, 82.6% and 80.2%.
The corresponding values for `CC(NC(=O)c1ccccc1/N=C/c1c(O)ccc2ccccc12)c1ccccc1` (stereo not given) are 65.6%, 44.5% and 71%.
